Calls of active or inactive are those of the source.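 The calls were made as follows: active = inhibition of 30% or more at any tested concentration; inactive = the rest.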
molecular target: Aspartyl aminopeptidase (Homo sapiens) (UniProt Q9ULA0); assay: hM18AAP inhibitors, dose response, selectivity assay for PFM18AAP inhibitor project, biochemical, QFRET, H-Glu-NHMec substrate, set 3 (AID 624174); details: purified recombinant hM18AAP, H-Glu-NHMec fluorescence
In short: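 Controls: wells lacking enzyme as background control; assay system: purified recombinant hM18AAP enzyme; quantity: 5 µg/mL enzyme; times: 90 min reaction, room temperature; compound: 10-point twofold series, 100 down to 0.2 µM; detection: NHMec fluorescence at 370/460 nm; evaluation: % inhibition and IC50 from logistic fit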

Row | IC50 | SMILES
1 | 7.92 µM | CN(CCc1ccc(O)c(O)c1)c1ccnc2c(F)cccc12
2 | 13.6 µM | Oc1ccc(CCNc2ccnc3cc(Cl)ccc23)cc1O
3 | 12.7 µM | Cc1cccc2c(NCCc3ccc(O)c(O)c3)ccnc12
4 | 8.36 µM | Oc1ccc(CCNc2ccnc3c(F)cccc23)cc1O
5 | 4.68 µM | Oc1ccc(C2CCN(c3ccnc4ccccc34)CC2)cc1O
6 | 35 µM | CC(C)(CNc1ccnc2ccccc12)c1ccc(O)c(O)c1
7 | 9.75 µM | Cc1cc(N(C)CCc2ccc(O)c(O)c2)c2ccccc2n1
8 | 5.59 µM | Oc1ccc(C2CCN(c3ccnc4ccccc34)C2)cc1O (centres undefined)
9 | 7.67 µM | CN(CCc1ccc(O)c(O)c1)c1ccnc2cc(Cl)ccc12
10 | 5.59 µM | Oc1ccc(C2CCCN(c3ccnc4ccccc34)C2)cc1O (centres undefined)
11 | 11.6 µM | Oc1cccc(CCNc2ccnc3ccccc23)c1O
12 | 10.5 µM | Cc1cccc2c(N(C)CCc3ccc(O)c(O)c3)ccnc12
13 | 6.74 µM | CN(CCc1ccc(O)c(O)c1)c1ncnc2ccccc12
14 | 14.4 µM | CC(Cc1ccc(O)c(O)c1)Nc1ccnc2ccccc12 (centres undefined)
15 | 9.65 µM | CN(CCCc1ccc(O)c(O)c1)c1ccnc2ccccc12
16 | 9.5 µM | Oc1ccc(CCCNc2c3c(nc4ccccc24)CCCC3)cc1O

same assay, conditions: purified recombinant hM18AAP, H-Glu-NHMec fluorescence; at 100 µM (top of the series)

Row | inhibition | SMILES
17 | inactive | COc1ccc(CCNc2ccnc3c(F)cccc23)cc1OC
18 | inactive | COc1ccc(CCNc2ncnc3ccccc23)cc1OC
19 | inactive | CCN(CCc1ccc(O)c(O)c1)c1c2ccccc2nc2ccccc12
20 | inactive | COc1ccc(C2CCN(c3ccnc4ccccc34)C2)cc1OC (centres undefined)
21 | inactive | COc1ccc(CCNc2cc(C)nc3ccccc23)cc1OC
22 | inactive | Clc1c2c(nc3ccccc13)CCCC2
23 | inactive | COc1ccc(CCCNc2c3c(nc4ccccc24)CCCC3)cc1OC
24 | inactive | COc1ccc(CCN(C)c2ncnc3ccccc23)cc1OC
25 | inactive | COc1ccc(CCN(C)c2ccnc3c(C)cccc23)cc1OC
26 | inactive | COc1cc(Br)c(CCNc2c3ccccc3nc3ccccc23)cc1OC
27 | inactive | COc1ccc(CCNC(=O)c2cc(C)ccc2N)cc1OC
28 | inactive | CN(CCc1ccc(O)c(O)c1)c1c2ccccc2nc2ccccc12
29 | inactive | COc1ccc(CCNc2c3c(nc4ccc(C)cc24)CCCC3)cc1OC
30 | inactive | COc1ccc(CCCN(C)c2c3ccccc3nc3ccccc23)cc1OC
31 | inactive | CCN(CCc1ccc(OC)c(OC)c1)c1c2ccccc2nc2ccccc12
32 | inactive | COc1cc(Br)c(CCNc2ccnc3ccccc23)cc1OC
33 | inactive | COc1ccc(CCN(C)c2ccnc3cc(Cl)ccc23)cc1OC
34 | inactive | CN(CCCc1ccc(O)c(O)c1)c1c2ccccc2nc2ccccc12
35 | inactive | COc1cc(Br)c(CCNc2c3c(nc4ccccc24)CCCC3)cc1OC
36 | inactive | COc1ccc(CCN(C)c2c3ccccc3nc3ccccc23)cc1OC
37 | inactive | COc1ccc(CCN(C)c2cc(C)nc3ccccc23)cc1OC
38 | inactive | CCOc1ccc2nccc(NCCc3ccc(OC)c(OC)c3)c2c1
39 | inactive | COc1ccc(C2CCN(c3ccnc4ccccc34)CC2)cc1OC
40 | inactive | COc1ccc(CCN(C)c2ccnc3c(F)cccc23)cc1OC
41 | inactive | COc1ccc(CCNc2ccnc3cc(Cl)ccc23)cc1OC
42 | inactive | CCOc1ccc2nccc(N(C)CCc3ccc(OC)c(OC)c3)c2c1
43 | inactive | Nc1c2ccccc2nc2ccccc12
44 | inactive | COc1ccc(CCNc2ccnc3c(C)cccc23)cc1OC
